Results taken from ChEMBL document CHEMBL4619791, “3-Difluoroalkyl Quaternary Oxindoles Inhibit Macrophage Pyroptosis by Blocking Inflammasome Recruitment of Caspase-1” (ACS Med Chem Lett, 2020).
pEC50: −log10 of the molar value. Active and inactive are the calls of the source. The rule behind the calls is not given here.

Legend:
Caspase-4 (Mus musculus) = target: T1, Caspase-4 (Mus musculus) (UniProt P70343); assay: Inhibition of pyroptosis-inducing caspase-11 in LPS-primed immortalized mouse […] cells assessed as cell death at 5 uM by LDH assay; type: cell-based; details: J774.A1
T1 sequence (whole entry): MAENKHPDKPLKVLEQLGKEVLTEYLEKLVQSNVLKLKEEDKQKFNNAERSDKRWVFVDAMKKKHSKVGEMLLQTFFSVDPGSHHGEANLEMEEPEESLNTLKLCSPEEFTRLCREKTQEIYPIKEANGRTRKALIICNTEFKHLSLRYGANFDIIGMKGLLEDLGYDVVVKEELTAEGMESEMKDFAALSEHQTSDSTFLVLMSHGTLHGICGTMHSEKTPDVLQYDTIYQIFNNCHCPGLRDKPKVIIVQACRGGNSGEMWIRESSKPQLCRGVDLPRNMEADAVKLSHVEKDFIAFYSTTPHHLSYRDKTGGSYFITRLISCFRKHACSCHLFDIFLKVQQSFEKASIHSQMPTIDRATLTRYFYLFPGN
Summary of the method: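 Cell death induced by cytoplasmic LPS in J774A.1 cells, measured by LDH release. Mean ± SEM, n ≥ 3.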

[1] = target: NACHT, LRR and PYD domains-containing protein 3 (Mus musculus) (UniProt Q8R4B8); assay: Activation of NLRP3 inflammasome in LPS-primed mouse […] cells assessed as suppression of ATP-induced pyroptosis at 5 uM; type: cell-based; details: J774.A1
Sequence of NACHT, LRR and PYD domains-containing protein 3 (Mus musculus) (Q8R4B8 whole entry, the tested form may be a part): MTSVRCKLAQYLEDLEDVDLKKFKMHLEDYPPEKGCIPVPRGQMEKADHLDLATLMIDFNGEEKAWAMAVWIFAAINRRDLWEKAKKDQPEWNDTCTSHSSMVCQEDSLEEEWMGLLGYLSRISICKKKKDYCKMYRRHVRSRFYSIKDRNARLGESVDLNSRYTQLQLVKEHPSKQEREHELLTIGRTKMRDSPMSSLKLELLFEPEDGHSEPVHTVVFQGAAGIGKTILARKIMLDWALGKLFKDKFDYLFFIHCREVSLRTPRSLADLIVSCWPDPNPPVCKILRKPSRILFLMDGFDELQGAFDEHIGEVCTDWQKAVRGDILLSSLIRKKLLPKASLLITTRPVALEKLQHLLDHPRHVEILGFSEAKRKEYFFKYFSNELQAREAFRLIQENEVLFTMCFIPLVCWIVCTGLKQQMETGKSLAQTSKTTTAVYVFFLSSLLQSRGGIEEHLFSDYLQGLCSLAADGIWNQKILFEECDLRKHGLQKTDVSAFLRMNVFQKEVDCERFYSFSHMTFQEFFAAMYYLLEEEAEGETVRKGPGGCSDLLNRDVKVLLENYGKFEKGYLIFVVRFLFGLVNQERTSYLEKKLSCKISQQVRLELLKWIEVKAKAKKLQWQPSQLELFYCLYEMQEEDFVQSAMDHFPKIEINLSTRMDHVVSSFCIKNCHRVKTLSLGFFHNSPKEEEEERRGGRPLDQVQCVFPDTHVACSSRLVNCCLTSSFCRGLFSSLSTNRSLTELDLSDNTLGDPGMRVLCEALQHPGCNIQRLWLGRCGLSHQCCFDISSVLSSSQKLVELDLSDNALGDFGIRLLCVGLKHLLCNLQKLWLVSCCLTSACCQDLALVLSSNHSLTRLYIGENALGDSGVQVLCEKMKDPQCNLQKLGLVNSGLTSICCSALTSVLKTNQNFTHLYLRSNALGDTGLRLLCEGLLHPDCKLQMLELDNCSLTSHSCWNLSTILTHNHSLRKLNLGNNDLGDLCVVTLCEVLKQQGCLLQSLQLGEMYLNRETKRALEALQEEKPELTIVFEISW
Summary of the method: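 ATP used as a separate NLRP3 inflammasome activator in macrophages to induce pyroptosis.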

Danio rerio = organism: Danio rerio; assay: Antiinflammatory immunity against LPS-induced sepsis in […]:eGFP zebrafish larva assessed as decrease in macrophage infiltration in intestine at 5 uM measured at 7 dpf by confocal microscopic analysis; type: functional, organism-based
Summary of the method: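 Zebrafish sepsis model using Tg(mpeg1:eGFP) larvae with GFP-labelled macrophages, treated at 5 μM. Intestine imaged by confocal microscopy at 7 days post fertilization, and macrophages counted in the imaged region.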

J774.A1 [2] = assay: Inhibition of caspase-1 recruitment to inflammasome in LPS-primed immortalized mouse […] cells assessed as nigericin-induced colocalization of caspase-1 and ASC at 5 uM by immunostaining based confocal microscopy; type: functional, cell-based
Summary of the method: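 Caspase-1 and ASC colocalization: Pearson's correlation coefficient calculated in 20 to 25 randomly selected cells.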

J774.A1 [3] = assay: Inhibition of pyroptosis in LPS-primed immortalized mouse […] cells assessed as reduction in flagellin-induced […] secretion by ELISA; type: functional, cell-based
Summary of the method: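 J774A.1 cells stimulated with flagellin or poly(dA:dT). IL-1β release measured by ELISA. Mean ± SEM, n ≥ 3 independent experiments.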

Caspase-1 (Mus musculus) = target: T2, Caspase-1 (Mus musculus) (UniProt P29452); assay: Inhibition of caspase-1 activity in LPS-primed immortalized mouse […] cells assessed as reduction in nigericin-induced Ac-YVAD-pNA cleavage using Ac-YVAD-pNA as substrate at 5 uM by FAM-FLICA reagent based confocal microscopy; type: cell-based; details: J774.A1
T2 sequence (whole entry): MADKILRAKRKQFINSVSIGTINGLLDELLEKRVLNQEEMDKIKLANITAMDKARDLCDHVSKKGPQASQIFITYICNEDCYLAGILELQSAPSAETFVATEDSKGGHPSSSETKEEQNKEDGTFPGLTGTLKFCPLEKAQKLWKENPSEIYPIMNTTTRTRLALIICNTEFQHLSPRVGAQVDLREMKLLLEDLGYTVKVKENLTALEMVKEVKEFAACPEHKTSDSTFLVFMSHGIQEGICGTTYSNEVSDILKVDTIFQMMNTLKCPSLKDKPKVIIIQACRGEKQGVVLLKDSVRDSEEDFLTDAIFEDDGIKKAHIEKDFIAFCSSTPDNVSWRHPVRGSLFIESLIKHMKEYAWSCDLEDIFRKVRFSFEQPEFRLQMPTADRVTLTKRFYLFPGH
Summary of the method: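 Nigericin-treated macrophages. Active caspase-1 was detected two ways: in J774A.1 cells stained with the FAM-FLICA probe plus Hoechst, imaged by confocal microscopy and FLICA intensity quantified in ≥20 cells per group; and with the Ac-YVAD-pNA substrate. Mean ± SEM, n ≥ 3.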

Mus musculus = assay: Antiinflammatory activity against LPS-induced sepsis C57BL/6J mouse model assessed as increase in median survival time at 20 mg/kg, iv administered as single dose for 30 min prior to LPS challenge
J774.A1 [4] = assay: Inhibition of pyroptosis in LPS-primed immortalized mouse […] cells followed by subsequent nigericin stimulation by imaging analysis; type: functional, cell-based

## CCOC(CN1C(=O)C(NC(=O)Nc2ccc(C)cc2)(C(F)(F)C(=O)Nc2ccc(C)cc2)c2ccccc21)OCC (stereo not drawn)
Caspase-4 (Mus musculus)
  inhibition: Active
[1]
  Activity: Active
Danio rerio
  Activity: Active
J774.A1 [2]
  inhibition: Active
J774.A1 [3]
  inhibition: Active
Caspase-1 (Mus musculus)
  inhibition: Active
Mus musculus
  MST: 8 h
J774.A1 [4]
  pEC50: 5.26
